Active and inactive are the calls of the source. The calls are words filed in the database; no cut-off is given here.
Key:
[1] = Inhibition of Bacillus anthracis replicative DNA helicase using Hel-5'FAM:Hel-3'BHQ as substrate assessed as DNA duplex strand unwinding by FRET assay
[2] = test system: HeLa; test: Cytotoxicity against human HeLa cells by MTT assay in presence of serum free media; format: cell-based
[3] = Inhibition of Staphylococcus aureus replicative DNA helicase using Hel-5'FAM:Hel-3'BHQ as substrate assessed as DNA duplex strand unwinding by FRET assay
[4] = test system: Staphylococcus aureus; test: (§1) Competitive inhibition of Staphylococcus aureus replicative DNA helicase using DNA as substrate by Dixon plot analysis
Summary of the method: (§2)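 FRET-based strand-unwinding assay with S. aureus replicative DNA helicase. An inhibitor dilution series was run at several oligonucleotide (DNA substrate) concentrations, the lowest being 3 nM. IC50 at each level came from 4-parameter curve fitting. Ki and the inhibition mode were derived from a Dixon plot of the DNA-variation data.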

[5] = test system: Staphylococcus aureus; test: (§3) Non-competitive inhibition of Staphylococcus aureus replicative DNA helicase using ATP as substrate
Summary of the method: (§4)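 S. aureus replicative DNA helicase was tested in a FRET-based unwinding assay. An inhibitor dilution series was run across several ATP concentrations. IC50 at each ATP level came from 4-parameter curve fitting, and the mode of inhibition was assigned from how IC50 shifted with ATP concentration.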

[6] = test system: Bacillus anthracis; test: Antibacterial activity against Bacillus anthracis Sterne assessed as inhibition of incorporation of radiolabeled precursors into DNA; format: functional, organism-based
[7] = as §1; summary of the method: as §2
[8] = as §3; summary of the method: as §4
[9] = test system: Staphylococcus aureus; test: Inhibition of Staphylococcus aureus single-strand DNA-stimulated replicative DNA helicase ATPase activity assessed as release of inorganic phosphate at 50 uM after 30 mins by malachite green assay
[10] = Selectivity index, ratio of CC50 for human HeLa cells to IC50 for Staphylococcus aureus replicative DNA helicase; format: functional

Row | Compound | IC50 [1] [µM] | IC50 [3] [nM] | other results
1 | CSc1nc2ccc3nc(NC(=O)c4ccc(C#N)cc4)sc3c2s1 | 11 |  | 
2 | CSc1nc2ccc3nc(NC(=O)c4cccc(F)c4)sc3c2s1 | 3.3 |  | 
3 | CSc1nc2ccc3nc(NC(=O)c4ccc(C(C)(C)C)cc4)sc3c2s1 | > 100 |  | 
4 | CSc1nc2ccc3nc(NC(=O)c4ccc(OC(C)C)cc4)sc3c2s1 | > 100 |  | 
5 | COc1cccc(C(=O)Nc2nc3ccc4nc(SC)sc4c3s2)c1 | 12.5 | 6600 | CC50 [2]: 12.4 µM
6 | COc1cccc(C(=O)Nc2nc3ccc4nc(NC(C)C)sc4c3s2)c1 | 65 | 80000 | 
7 | CSc1nc2ccc3nc(NC(=O)c4ccccc4C)sc3c2s1 | 6.6 |  | 
8 | COc1ccc(C(=O)Nc2nc3ccc4nc(SC)sc4c3s2)c(OC)c1 | > 100 |  | 
9 | CCN(CC)S(=O)(=O)c1ccc(C(=O)Nc2nc3ccc4nc(SC)sc4c3s2)cc1 | > 100 |  | 
10 | COc1cc(C(=O)Nc2nc3ccc4nc(NCCO)sc4c3s2)cc(OC)c1OC | 0.2 | 300 | inhibition [4]: Active; CC50 [2]: > 100 µM; inhibition [5]: Active; IC50 [6]: 17 µM
11 | COc1cccc(C(=O)Nc2nc3ccc4nc(NC5CCCCC5)sc4c3s2)c1 | 90 | > 100000 | 
12 | CSc1nc2ccc3nc(NC(=O)c4ccc(N(C)C)cc4)sc3c2s1 | 2.4 |  | 
13 | CNc1nc2ccc3nc(NC(=O)c4cccc(OC)c4)sc3c2s1 | 0.5 | 2200 | Ki [7]: 2000 nM; CC50 [2]: > 100 µM; IC50 [8]: 2000 nM; inhibition [9]: inactive
14 | COc1cc(C(=O)Nc2nc3ccc4nc(N5CCN(C)CC5)sc4c3s2)cc(OC)c1OC | 0.2 | 200 | CC50 [2]: 2.8 µM; IC50 [6]: 10 µM
15 | CSc1nc2ccc3nc(NC(=O)c4ccc(C)c(C)c4)sc3c2s1 | 3.2 |  | 
16 | CSc1nc2ccc3nc(NC(=O)C4CC4)sc3c2s1 | > 100 |  | 
17 | COc1cccc(C(=O)Nc2nc3ccc4nc(NCC(C)C)sc4c3s2)c1 | 13 | 9000 | CC50 [2]: 44 µM
18 | CSc1nc2ccc3nc(NC(=O)CCc4ccccc4)sc3c2s1 | > 100 |  | 
19 | COc1cc(C(=O)Nc2nc3ccc4nc(NCCN5CCOCC5)sc4c3s2)cc(OC)c1OC | 0.2 | 200 | CC50 [2]: 5.7 µM
20 | COc1cccc(C(=O)Nc2nc3ccc4nc(N5CCOCC5)sc4c3s2)c1 | 2.3 | 3000 | CC50 [2]: > 100 µM
21 | CSc1nc2ccc3nc(NC(=O)c4ccc(Oc5ccccc5)cc4)sc3c2s1 | > 100 |  | 

Row | Compound | IC50 [1] [µM] | IC50 [3] [nM] | other results
22 | CSc1nc2ccc3nc(NC(=O)c4ccc(C)cc4)sc3c2s1 | 7.6 |  | 
23 | CSc1nc2ccc3nc(NC(=O)c4ccc(N5C(=O)CCC5=O)cc4)sc3c2s1 | 1.3 |  | 
24 | CSc1nc2ccc3nc(NC(=O)c4ccc5c(c4)OCCO5)sc3c2s1 | 3 |  | 
25 | COc1ccc(C(=O)Nc2nc3ccc4nc(SC)sc4c3s2)cc1 | 2.2 |  | 
26 | COc1c(C(=O)Nc2nc3ccc4nc(SC)sc4c3s2)cnn1C | > 100 |  | 
27 | CSc1nc2ccc3nc(NC(=O)c4cc(C)no4)sc3c2s1 | > 50 |  | 
28 | CSc1nc2ccc3nc(NC(=O)c4ccccc4Cl)sc3c2s1 | > 100 |  | 
29 | CSc1nc2ccc3nc(NC(=O)Cc4ccccc4)sc3c2s1 | 47 |  | 
30 | CSc1nc2ccc3nc(NC(=O)c4c(C)cnn4C)sc3c2s1 | > 50 |  | 
31 | CSc1nc2ccc3nc(NC(=O)c4ccccc4Br)sc3c2s1 | > 100 |  | 
32 | COc1cccc(C(=O)Nc2nc3ccc4nc(NCCN(C)C)sc4c3s2)c1 | 1 | 1000 | 
33 | CSc1nc2ccc3nc(NC(=O)c4ccccc4F)sc3c2s1 | 50 |  | 
34 | CCCNc1nc2ccc3nc(NC(=O)c4cccc(OC)c4)sc3c2s1 | 1.1 | 1300 | CC50 [2]: < 0.08 µM
35 | CSc1nc2ccc3nc(NC(=O)c4cccc(N5C(=O)CCC5=O)c4)sc3c2s1 | 5 | 12000 | CC50 [2]: > 100 µM
36 | CSc1nc2ccc3nc(NC(=O)COc4ccc(Cl)cc4Cl)sc3c2s1 | > 100 |  | 
37 | COc1cccc(C(=O)Nc2nc3ccc4nc(NCCN5CCOCC5)sc4c3s2)c1 | 0.5 | 2200 | CC50 [2]: 9.6 µM
38 | CSc1nc2ccc3nc(NC(=O)c4cccc(Br)c4)sc3c2s1 | 2.3 |  | 
39 | COc1cc(C(=O)Nc2nc3ccc4nc(NCCN(C)C)sc4c3s2)cc(OC)c1OC | 0.2 | 200 | CC50 [2]: < 0.78 µM
40 | CSc1nc2ccc3nc(NC(=O)c4cnccn4)sc3c2s1 | 28 |  | 
41 | CSc1nc2ccc3nc(NC(=O)c4ccccc4Oc4ccccc4)sc3c2s1 | > 100 |  | 
42 | CSc1nc2ccc3nc(NC(=O)CN4C(=O)CCC4=O)sc3c2s1 | > 100 |  | 

Row | Compound | IC50 [1] [µM] | IC50 [3] [nM] | other results
43 | COc1cc(CNc2nc3ccc4nc(SC)sc4c3s2)cc(OC)c1OC |  | > 100000 | 
44 | CSc1nc2ccc3nc(NC(=O)c4cccs4)sc3c2s1 | 90 |  | 
45 | COc1cccc(C(=O)Nc2nc3ccc4nc(NCCO)sc4c3s2)c1 | 2.2 | 4200 | CC50 [2]: > 100 µM
46 | COc1ccc(C(=O)Nc2nc3ccc4nc(SC)sc4c3s2)cc1OC | 2.1 |  | 
47 | CNc1nc2ccc3nc(NC(=O)c4cc(OC)c(OC)c(OC)c4)sc3c2s1 | 0.2 | 200 | inhibition [4]: Active; CC50 [2]: > 100 µM; Ratio CC50/IC50 [10]: >500; inhibition [5]: Active; inhibition [9]: inactive
48 | CSc1nc2ccc3nc(NC(=O)c4c(F)cccc4F)sc3c2s1 | 64.5 |  | 
49 | COc1cc(/C=N/c2nc3ccc4nc(SC)sc4c3s2)cc(OC)c1OC |  | > 100000 | 
50 | CSc1nc2ccc3nc(NC(=O)c4cccc(N(C)C)c4)sc3c2s1 | 36 |  | 
51 | COc1cc(C(=O)Nc2nc3ccc4nc(SC)sc4c3s2)cc(OC)c1OC | 0.7 | 400 | CC50 [2]: > 100 µM
52 | CCOc1ccc(C(=O)Nc2nc3ccc4nc(SC)sc4c3s2)cc1 | 6.9 |  | 
53 | COc1cccc(OC)c1C(=O)Nc1nc2ccc3nc(SC)sc3c2s1 | > 100 |  | 
54 | CCN(CC)c1ccc(C(=O)Nc2nc3ccc4nc(SC)sc4c3s2)cc1 | > 100 |  | 
55 | COC(=O)c1ccc(C(=O)Nc2nc3ccc4nc(SC)sc4c3s2)cc1 | 3.7 |  | 
56 | COc1cc2ccccc2cc1C(=O)Nc1nc2ccc3nc(SC)sc3c2s1 | > 50 |  | 
57 | CSc1nc2ccc3nc(NC(=O)c4ccco4)sc3c2s1 | 102 |  | 
58 | COc1cc(OC)cc(C(=O)Nc2nc3ccc4nc(SC)sc4c3s2)c1 | 1.7 |  | 
59 | COc1cccc(C(=O)Nc2nc3ccc4nc(NCc5ccccc5)sc4c3s2)c1 | 75 | > 100000 | 
60 | CSc1nc2ccc3nc(NC(=O)c4cccc([N+](=O)[O-])c4)sc3c2s1 | 2.8 |  | 
61 | CSc1nc2ccc3nc(NC(=O)c4ccc(Cl)cc4)sc3c2s1 | 5 |  | 
62 | CSc1nc2ccc3nc(NC(=O)c4cccc(Cl)c4)sc3c2s1 | 5.3 |  | 

— ChEMBL document CHEMBL2390890, “Optimization of a novel potent and selective bacterial DNA helicase inhibitor scaffold from a high throughput screening hit” (Bioorg Med Chem Lett, 2013)
